Measurements pooled from the literature.
Lines come from different studies, so protocols differ.
Target: Ephrin type-A receptor 1 (EPHA1, Homo sapiens, UniProt P21709)
Sequence (P21709 26-976, as in one of the studies): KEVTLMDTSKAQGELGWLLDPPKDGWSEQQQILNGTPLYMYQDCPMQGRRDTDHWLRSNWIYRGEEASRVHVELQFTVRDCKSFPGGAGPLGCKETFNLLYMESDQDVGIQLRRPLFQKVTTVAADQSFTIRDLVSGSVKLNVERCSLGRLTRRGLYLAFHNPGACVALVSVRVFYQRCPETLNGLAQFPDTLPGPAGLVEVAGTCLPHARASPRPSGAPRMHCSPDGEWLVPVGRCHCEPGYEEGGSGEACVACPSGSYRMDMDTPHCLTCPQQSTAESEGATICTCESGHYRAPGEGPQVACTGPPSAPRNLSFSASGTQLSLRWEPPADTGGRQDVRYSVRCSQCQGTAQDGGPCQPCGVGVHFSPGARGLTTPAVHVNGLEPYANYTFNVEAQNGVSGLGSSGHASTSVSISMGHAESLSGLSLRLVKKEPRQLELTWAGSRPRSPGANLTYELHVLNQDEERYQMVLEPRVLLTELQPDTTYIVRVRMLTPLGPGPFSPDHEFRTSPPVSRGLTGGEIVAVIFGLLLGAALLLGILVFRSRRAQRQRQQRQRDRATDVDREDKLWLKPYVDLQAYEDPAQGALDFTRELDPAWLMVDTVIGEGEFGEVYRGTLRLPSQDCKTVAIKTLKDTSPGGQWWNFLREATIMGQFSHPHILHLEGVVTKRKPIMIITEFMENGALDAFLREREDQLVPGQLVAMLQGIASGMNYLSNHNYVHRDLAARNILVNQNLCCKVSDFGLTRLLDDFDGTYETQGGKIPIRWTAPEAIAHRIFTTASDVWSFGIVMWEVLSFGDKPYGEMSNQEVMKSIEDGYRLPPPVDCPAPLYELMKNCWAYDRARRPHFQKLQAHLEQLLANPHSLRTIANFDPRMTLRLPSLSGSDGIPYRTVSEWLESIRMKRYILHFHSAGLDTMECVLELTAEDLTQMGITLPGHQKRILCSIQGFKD

SMILES | effect on | technique | concentration | remaining binding [%]
Cc1cnc(Nc2ccc(C(=O)N3CCC(N4CCCC4)CC3)cc2)nc1-c1cc2ccccc2s1 | binding | competition with immobilised ligand | 1 µM | 3.9
CC(=O)C1=C(C)N(c2cccc(C(F)(F)F)c2)C(=O)N[C@@H]1c1ccc(C#N)nc1 | cell-free assay | competition with immobilised ligand | 1 µM | 100
CN(C)c1nccc(-c2cnc3ncccn23)n1 | binding | – | 1 µM | 93
Cc1nccc(COC(=O)N2C[C@@H]3[C@@H](CNC(=O)c4ccc5[nH]nnc5c4)[C@@H]3C2)n1 | cell-free assay | competition with immobilised ligand | 1 µM | 100
C[C@@H]1CCN(c2nccc(-c3cnn4ncccc34)n2)C1 | binding | – | 1 µM | 100
COc1cnc(Nc2cccc(S(N)(=O)=O)c2)nc1N1CCN(c2ccccc2)CC1 | binding | competition with immobilised ligand | 1 µM | 100
C[C@@H](c1ccc(-n2cnc3c(N)ncnc32)cc1)N1CCc2nn(C)c(Cc3ccccc3)c2C1=O | binding | competition with immobilised ligand | 0.1 µM | 87
CN(C)c1nccc(-c2cnn3ncccc23)n1 | binding | – | 1 µM | 46
COc1ccc2cc(OCC3(C(=O)O)CN(C(=O)c4ccc(F)cc4)C3)ccc2c1 | cell-free assay | competition with immobilised ligand | 1 µM | 83
O=C(c1ccc(Nc2nccc(-c3cc4ccccc4s3)n2)cc1)N1CCC(N2CCCC2)CC1 | binding | competition with immobilised ligand | 1 µM | 32
N[C@@H]1CCN(c2nccc(-c3cnn4ncccc34)n2)C1 | binding | – | 1 µM | 100
CC(=O)N1CCC(c2ccc(C(=O)NC(=N)N)cc2C(F)(F)F)CC1 | cell-free assay | competition with immobilised ligand | 1 µM | 100
CN(C)c1ncc(F)c(-c2cnn3ncccc23)n1 | binding | – | 1 µM | 98
C=CC(=O)N1CCC(C(=O)NCC(=O)N2CCN(c3nc(-c4cnc(N)nc4C(F)F)nc(N4CCOCC4)n3)CC2)CC1 | binding | competition with immobilised ligand | 1 µM | 100
CN(c1nccc(-c2cnn3ncccc23)n1)C1CC1 | binding | – | 1 µM | 99
O=C(Nc1c[nH]nc1C(=O)NC1CCNCC1)c1cc(F)cc(F)c1 | binding | competition with immobilised ligand | 1 µM | 100
CNC(=O)Nc1ccc2c(c1)CC[C@@]21OC(=O)N(CC(=O)N(Cc2ccc(F)cc2)[C@@H](C)C(F)(F)F)C1=O | cell-free assay | competition with immobilised ligand | 1 µM | 88
O=C(c1ccc(Nc2ncc(Cl)c(-c3cc4ccccc4s3)n2)cc1)N1CCC(N2CCCC2)CC1 | binding | competition with immobilised ligand | 1 µM | 16
CCC(=O)N[C@H]1CC[C@@H](C(=O)N(C)c2ccc(-c3nc4ccccc4o3)cc2)C1 | cell-free assay | competition with immobilised ligand | 1 µM | 100
Nc1ncc2c(n1)-c1c([nH]c3ccc(C#CC4CC4)cc13)CCCC2 | binding | competition with immobilised ligand | 1 µM | 89
